Here are results for 13 compounds from ChEMBL document CHEMBL4043307, “Toward β-Secretase-1 Inhibitors with Improved Isoform Selectivity” (J Med Chem, 2018).

Data set [1] addresses T1, Beta-secretase 1 (Homo sapiens, UniProt P56817). The data set can be described thus: Inhibition of human BACE1 (1 to 460 residues) fused with Fc domain of IgG1 expressed in HEK293 cells preincubated for 10 mins followed by substrate addition measured after 17 mins by TR-FRET assay. Type of data set: cell-based. Put shortly: (§1)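 Biochemical protease assays on the human BACE1 or BACE2 enzyme. Both assays use the same fluorescently labelled peptide substrate, designed to span the BACE cleavage site of APP.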

Data set [2] has as its target T1, Beta-secretase 1. The data set can be described thus: Inhibition of BACE1 in human SH-SY5Y cells assessed as decrease in sAPP-beta release after 16 to 17 hrs. Type of data set: cell-based.
The next data set concerns Liver. Description: Intrinsic clearance in human liver microsomes at 1 uM after 30 mins by LC-MS/MS method. Type of data set: ADME, microsome. The conditions noted are these: 0.5 h. (Liver microsomes are vesicles of endoplasmic reticulum, rich in cytochrome P450 enzymes.)
Data set [3] in a line: Intrinsic clearance in rat hepatocytes assessed per million cells at 1 uM after 120 mins by LC-MS/MS method. The conditions noted are these: 2 h. Type of data set: ADME, cell-based, Hepatocyte.
Data set [4] is described as follows: Unbound brain-to-plasma concentration ratio in CD rat at 1 mg/kg, po as cassette dose after 2 hrs by LC-MS/MS method. Type of data set: ADME, organism-based. The conditions noted are these: brain and plasma, read-out: K(p,uu,brain).
For data set [5], the target named is Cathepsin D (Homo sapiens) (UniProt P07339). The data set can be described thus: Inhibition of human cathepsin D up to 100 uM using MOCAc-Gly-Lys-Pro-Ile-Leu-Phe-Phe-Arg-Leu-Lys(Dnp)-D-Arg-NH2 as substrate after 10 mins by spectrophotometric method. The conditions noted are these: tested as the 2H-labelled form.
Chain of Cathepsin D (Homo sapiens) (P07339 65-162 limits assumed): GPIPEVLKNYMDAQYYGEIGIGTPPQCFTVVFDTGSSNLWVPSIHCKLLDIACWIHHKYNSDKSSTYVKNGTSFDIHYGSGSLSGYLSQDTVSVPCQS
Chain of Cathepsin D (Homo sapiens) (P07339 169-412 limits assumed): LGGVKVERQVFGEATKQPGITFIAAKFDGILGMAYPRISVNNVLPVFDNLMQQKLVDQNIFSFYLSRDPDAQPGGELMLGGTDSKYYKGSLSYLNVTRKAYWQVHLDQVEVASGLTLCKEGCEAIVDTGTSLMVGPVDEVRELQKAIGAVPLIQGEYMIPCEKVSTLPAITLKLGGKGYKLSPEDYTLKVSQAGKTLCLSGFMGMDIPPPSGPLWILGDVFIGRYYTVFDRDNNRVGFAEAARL
Data set [6] addresses Cathepsin S (Homo sapiens) (UniProt P25774). The data set can be described thus: Inhibition of full length recombinant human cathepsin S up to 100 uM using Z-Leu-Arg-AMC as substrate after 30 mins by spectrophotometric method. To be noted: tested as the 2H-labelled form.
The next data set concerns the target T2, Renin (Homo sapiens) (UniProt P00797).
T2 sequence (whole entry): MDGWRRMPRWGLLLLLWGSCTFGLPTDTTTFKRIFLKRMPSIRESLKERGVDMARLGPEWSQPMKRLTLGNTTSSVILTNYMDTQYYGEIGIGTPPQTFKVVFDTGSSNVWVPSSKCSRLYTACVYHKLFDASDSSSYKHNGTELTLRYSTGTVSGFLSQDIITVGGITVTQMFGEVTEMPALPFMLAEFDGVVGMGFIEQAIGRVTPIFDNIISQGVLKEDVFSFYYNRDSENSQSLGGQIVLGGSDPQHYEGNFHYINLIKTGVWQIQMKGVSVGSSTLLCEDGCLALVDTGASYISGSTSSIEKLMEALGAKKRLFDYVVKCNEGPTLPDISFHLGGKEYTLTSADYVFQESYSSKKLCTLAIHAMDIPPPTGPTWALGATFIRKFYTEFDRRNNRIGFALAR
The data set can be described thus: Inhibition of full length recombinant human renin up to 100 uM using DABCYL-gamma-Abu-Ile-His-Pro-Phe-His-Leu-Val-Ile-His-Thr-EDANS as substrate after 60 mins by spectrophotometric method. The conditions noted are these: tested as the 2H-labelled form.

For a further data set, the species on record is Sus scrofa. Description: Inhibition of pig pepsin up to 100 uM using MOCAc-Ala-Pro-Ala-Lys-Phe-Phe-Arg-Leu-Lys(Dnp)-NH2 as substrate after 60 mins by spectrophotometric method. The conditions noted are these: tested as the 2H-labelled form.
In data set [7] the test system is Mus musculus. Description: Reduction of amyloid beta-40 levels in C57BL/6 mouse plasma at 50 mg/kg, po after 1.5 to 16 hrs by immunoassay. The conditions noted are these: tested as the 2H-labelled form. Type of data set: functional, organism-based. The essentials: (§2)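 PK/PD study in C57BL/6 mice given 50 mg/kg orally. Brain Aβ40 and Aβ42 and plasma Aβ40 levels were followed over time alongside free brain and plasma exposure, and compared with vehicle-treated controls.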

For data set [8], the system named is Mus musculus. Description: Reduction of amyloid beta-40 levels in C57BL/6 mouse brain at 50 mg/kg, po after 1.5 to 16 hrs by immunoassay relative to vehicle-treated control. Type of data set: functional, organism-based. To be noted: tested as the 2H-labelled form. Put shortly:
as §2

The subject of data set [9] is Mus musculus. Description: Reduction of amyloid beta-42 levels in C57BL/6 mouse brain at 50 mg/kg, po after 1.5 to 16 hrs by immunoassay relative to vehicle-treated control. Type of data set: functional, organism-based. To be noted: tested as the 2H-labelled form. Put shortly: as §2
For the next data set, the target named is hERG (KCNH2) (Homo sapiens, UniProt Q12809). Description: Inhibition of human ERG at 11.1 uM relative to control.
Chain of hERG (KCNH2) (Q12809 whole entry): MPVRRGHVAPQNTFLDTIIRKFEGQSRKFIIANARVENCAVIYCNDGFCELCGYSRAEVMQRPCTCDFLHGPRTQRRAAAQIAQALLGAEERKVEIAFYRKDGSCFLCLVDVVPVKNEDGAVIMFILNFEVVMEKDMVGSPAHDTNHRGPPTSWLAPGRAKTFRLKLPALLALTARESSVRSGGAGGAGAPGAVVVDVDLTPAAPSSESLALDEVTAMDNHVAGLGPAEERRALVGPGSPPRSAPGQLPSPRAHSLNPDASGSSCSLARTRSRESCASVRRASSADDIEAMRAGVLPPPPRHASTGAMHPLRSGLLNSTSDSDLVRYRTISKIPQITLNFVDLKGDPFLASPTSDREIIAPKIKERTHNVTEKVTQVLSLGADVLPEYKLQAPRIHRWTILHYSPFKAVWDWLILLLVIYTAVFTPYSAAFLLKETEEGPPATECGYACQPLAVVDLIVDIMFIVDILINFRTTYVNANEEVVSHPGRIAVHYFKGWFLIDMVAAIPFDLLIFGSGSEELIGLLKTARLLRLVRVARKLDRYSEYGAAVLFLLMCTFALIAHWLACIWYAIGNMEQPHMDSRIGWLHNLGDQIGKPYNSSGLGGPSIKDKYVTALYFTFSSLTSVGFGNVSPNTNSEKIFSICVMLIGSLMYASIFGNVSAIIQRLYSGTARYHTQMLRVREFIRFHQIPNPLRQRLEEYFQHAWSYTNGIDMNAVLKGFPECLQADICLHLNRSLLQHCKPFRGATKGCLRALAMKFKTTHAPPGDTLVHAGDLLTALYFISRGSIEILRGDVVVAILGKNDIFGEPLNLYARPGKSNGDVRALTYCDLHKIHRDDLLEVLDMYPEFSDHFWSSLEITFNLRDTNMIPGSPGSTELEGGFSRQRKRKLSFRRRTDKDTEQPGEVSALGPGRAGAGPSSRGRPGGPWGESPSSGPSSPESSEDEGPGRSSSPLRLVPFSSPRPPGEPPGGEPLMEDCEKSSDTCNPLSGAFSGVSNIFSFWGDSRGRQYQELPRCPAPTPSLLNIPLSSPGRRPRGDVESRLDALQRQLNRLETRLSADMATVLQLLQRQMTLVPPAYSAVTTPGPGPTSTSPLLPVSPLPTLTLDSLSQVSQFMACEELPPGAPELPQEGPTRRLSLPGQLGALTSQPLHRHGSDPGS
A short description of data set [10]: Unbound brain-to-plasma concentration ratio in CD rat at 5 mg/kg, po as cassette dose after 2 hrs by LC-MS/MS method. Type of data set: ADME, organism-based. The conditions noted are these: brain and plasma, read-out: K(p,uu,brain).
The target of data set [11] is Voltage-gated inwardly rectifying potassium channel KCNH2 (Homo sapiens, UniProt Q12809). Description: Inhibition of human ERG.
Chain of Voltage-gated inwardly rectifying potassium channel KCNH2 (Q12809 whole entry): as above
The target of data set [12] is T3, Beta-secretase 2 (Homo sapiens, UniProt Q9Y5Z0).
T3 sequence (Q9Y5Z0 whole entry): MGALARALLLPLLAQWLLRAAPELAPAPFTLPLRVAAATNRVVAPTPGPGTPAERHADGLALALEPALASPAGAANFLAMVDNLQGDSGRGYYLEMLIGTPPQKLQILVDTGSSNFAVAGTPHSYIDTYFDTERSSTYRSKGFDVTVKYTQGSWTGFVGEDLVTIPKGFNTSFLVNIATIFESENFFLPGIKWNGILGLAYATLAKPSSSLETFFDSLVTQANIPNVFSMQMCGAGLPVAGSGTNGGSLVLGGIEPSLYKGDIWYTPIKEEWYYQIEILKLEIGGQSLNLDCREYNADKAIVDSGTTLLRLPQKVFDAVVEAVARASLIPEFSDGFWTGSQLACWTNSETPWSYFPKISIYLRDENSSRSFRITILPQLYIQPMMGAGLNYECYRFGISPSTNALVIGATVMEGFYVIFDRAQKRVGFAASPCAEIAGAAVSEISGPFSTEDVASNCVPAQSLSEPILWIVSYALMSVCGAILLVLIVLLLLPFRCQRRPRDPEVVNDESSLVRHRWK
Description: Inhibition of BACE2 in human MNT1 cells assessed as increase in M-beta accumulation at 10 uM after 24 hrs by Western blot method. Type of data set: cell-based. Put shortly: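 Human melanocyte MNT1 cells incubated with a range of inhibitor concentrations or vehicle (0.1% DMSO). Cells then processed to detect parent PMEL (P1) and the proteolytically cleaved Mβ fragment. Mβ fragment accumulation serves as the read-out of BACE2 inhibition.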
(A western blot detects proteins with antibodies after separation by electrophoresis.)

Data set [13] concerns Mus musculus. The data set can be described thus: Reduction of amyloid beta-42 levels in C57BL/6 mouse brain at 50 mg/kg, po after 3 hrs by immunoassay relative to vehicle-treated control. On the set-up: scale not given: the % may be the effect or the level left. Type of data set: functional. The essentials: as §2
The next data set concerns Brain. Description: Fraction unbound in C57BL/6 mouse brain at 50 mg/kg, po after 3 hrs by LC-MS/MS analysis. Type of data set: ADME, organism-based. The conditions noted are these: in vivo.
Data set [14] can be described thus: Apparent permeability across MDCK cells expressing MDR1 after 2 hrs by LC-MS/MS method. Type of data set: ADME, cell-based, Canis lupus familiaris. The conditions noted are these: dog.
Data set [15] addresses T3, Beta-secretase 2. The data set can be described thus: Inhibition of BACE2 in human MNT1 cells assessed as increase in M-beta accumulation at 10 nM after 24 hrs by Western blot method. Type of data set: cell-based. To be noted: 0.01 µM. The essentials:
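Human melanocyte MNT1 cells incubated with a range of inhibitor concentrations or vehicle (0.1% DMSO), then processed to detect parent PMEL (P1) and the proteolytically cleaved Mβ fragment. Mβ accumulation serves as the read-out of BACE2 inhibition.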

The target of data set [16] is T3, Beta-secretase 2. The data set can be described thus: Inhibition of human BACE2 (1 to 473 residues) using CEVNLDAEFK as substrate preincubated for 10 mins followed by substrate addition measured after 6.5 hrs by TR-FRET assay. The essentials:
as §1
(TR-FRET usually uses a lanthanide donor and a delayed reading to cut background.)

Calls of active or inactive are those of the source. No cut-off for these calls is given here. A value given as a limit tells only on which side of the number the result lay.

T1 sequence (P56817 whole entry, the tested form may be a part): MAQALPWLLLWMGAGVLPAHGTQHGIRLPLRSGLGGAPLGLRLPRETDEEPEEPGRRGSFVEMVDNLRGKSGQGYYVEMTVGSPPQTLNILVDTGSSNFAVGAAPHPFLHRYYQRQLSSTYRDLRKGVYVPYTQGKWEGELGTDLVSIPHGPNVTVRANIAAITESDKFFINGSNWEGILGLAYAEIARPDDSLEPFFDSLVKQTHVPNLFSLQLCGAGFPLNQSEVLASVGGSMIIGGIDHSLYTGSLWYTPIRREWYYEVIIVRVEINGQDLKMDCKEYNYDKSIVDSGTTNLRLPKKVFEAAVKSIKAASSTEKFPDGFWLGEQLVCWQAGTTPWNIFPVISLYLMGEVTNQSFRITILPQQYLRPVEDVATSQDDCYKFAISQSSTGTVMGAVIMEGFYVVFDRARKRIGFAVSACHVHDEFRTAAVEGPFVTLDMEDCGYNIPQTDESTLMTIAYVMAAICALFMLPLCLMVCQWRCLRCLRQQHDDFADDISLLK
Chain of Cathepsin S (Homo sapiens) (P25774 115-331 limits assumed): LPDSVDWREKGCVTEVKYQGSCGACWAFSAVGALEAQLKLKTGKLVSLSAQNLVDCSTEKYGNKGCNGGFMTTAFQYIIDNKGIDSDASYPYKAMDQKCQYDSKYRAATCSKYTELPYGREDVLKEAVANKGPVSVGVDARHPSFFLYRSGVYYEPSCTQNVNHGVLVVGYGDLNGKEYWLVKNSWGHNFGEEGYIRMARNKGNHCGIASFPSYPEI

One may read the Ki as a dissociation constant, usually derived from enzyme kinetics or from competition with a known ligand. One may read the IC50 as the midpoint of a concentration-inhibition curve. Regarding `[2H]C1([2H])OC(N)=N[C@]12c1cc(-c3cncnc3)ccc1C[C@]21CC[C@@H](OC)CC1`, affinity on Beta-secretase 1 [1] was put at a Ki of 134 nM. Moreover, the IC50 at Beta-secretase 1 [2] was found to be 7 nM.

As for `COc1cc(C#N)cc(-c2ccc3c(c2)[C@@]2(COC(N)=N2)[C@]2(CC[C@H](OC)CC2)C3)c1`, the CLH amounted to 13.9 µL/min/mg in the data set on Liver and 23.9 µL/min/10^6 cells in data set [3]. In addition, in data set [4], the Kp uu at 2 h was 0.07.

As a reminder, the inhibition is the relative decrease from the control value, in per cent. `CO[C@H]1CC[C@@]2(Cc3ccc(-c4cncnc4)cc3[C@@]23COC(N)=N3)C[C@@H]1C`: the inhibition entry (in [5]; in [6]; at Renin (Homo sapiens); in the data set listed under Sus scrofa) was “inactive” each time. For the same compound, in the data set on Mus musculus [7], the outcome was Active. In addition, the result in the data set on Mus musculus [8] and in the data set with Mus musculus [9] was inactive.

Regarding `[2H]C1([2H])OC(N)=N[C@]12c1cc(-c3cccnc3)ccc1C[C@]21CC[C@@H](OC)CC1`, the Ki at Beta-secretase 1 [1] was 430 nM. For the same compound, on Beta-secretase 1 [2], the IC50 is 7 nM.

On to `[2H]C1([2H])OC(N)=N[C@]12c1cc(-c3cncnc3)ccc1C[C@@]21CC[C@H](OC)[C@@H](CC)C1`, for which the CLH in the data set with Liver was found to be 153 µL/min/mg; in data set [3], 158 µL/min/10^6 cells. The compound further had an inhibition at 11.1 µM against hERG (KCNH2) of 29%.

On to `[2H]C1([2H])OC(N)=N[C@]12c1cc(-c3cncnc3)ccc1C[C@]21CC[C@@H](OC)[C@H](CC)C1`, for which the CLH with Liver came to 149 µL/min/mg; in [3], 138 µL/min/10^6 cells. At hERG (KCNH2), this compound had an inhibition at 11.1 µM of 15%.

As for `[2H]C1([2H])OC(N)=N[C@]12c1cc(-c3cc(C#N)cc(OC)c3)ccc1C[C@]21CC[C@@H](OC)CC1`, the CLH in the data set on Liver is 15.7 µL/min/mg; in data set [3], 25.1 µL/min/10^6 cells. In addition, the Kp uu at 2 h in data set [10] came out at 0.27.

Regarding `[2H]C1([2H])OC(N)=N[C@]12c1cc(-c3cc(Cl)cc(C#N)c3)ccc1C[C@]21CC[C@@H](OC)CC1`, the figures for the CLH (in the data set on Liver; in data set [3]) were 11.5 µL/min/mg and 8.7 µL/min/10^6 cells, respectively. Further, the Kp uu at 2 h in data set [10] came out at 0.68.

For `[2H]C1([2H])OC(N)=N[C@]12c1cc(-c3cncnc3)ccc1C[C@@]21CC[C@H](OC)[C@@H](C)C1`, the CLH is 47 µL/min/mg in the data set with Liver and 66 µL/min/10^6 cells in [3]. The compound further had a half-inhibitory concentration (IC50) in [11] of over 33000 nM. Also, on Beta-secretase 2 [12], the “inhibition (INH)” value is “Active”. Moreover, the Activity in the data set with Mus musculus [13] turned out to be 30%. Also, in the data set on Brain, the “Drug uptake(free)” value is 50 nM.

Consider `[2H]C1([2H])OC(N)=N[C@]12c1cc(-c3cncnc3)ccc1C[C@@]21C[C@@H](C)[C@H](OC)[C@@H](C)C1` (racemic), for which the CLH in the data set on Liver turned out to be 187 µL/min/mg; in data set [3], 137 µL/min/10^6 cells.

Regarding `CO[C@H]1CC[C@]2(CC1)Cc1ccc(-c3cc(Cl)cc(C#N)c3)cc1[C@@]21COC(N)=N1`, the permeability result in data set [14] is given as “Impermeable”. Moreover, the CLH with Liver is 11.1 µL/min/mg; in data set [3], 11.6 µL/min/10^6 cells. In [4], the Kp uu at 2 h was 0.21.

With `NC1=N[C@@](c2cccc(-c3cncnc3)c2)(c2ccnc(C(F)F)c2)c2cccc(F)c21` [AZD-3839], the “inhibition (INH)” value on Beta-secretase 2 [15] was “Active”. Further, the IC50 at Beta-secretase 2 [16] worked out at 0.9 nM.

`[2H]C1([2H])OC(N)=N[C@]12c1cc(-c3cncnc3)ccc1C[C@]21CC[C@@H](OC)[C@H](C)C1`: the CLH with Liver came to 52.4 µL/min/mg; in data set [3], 82 µL/min/10^6 cells. This compound also returned a half-maximal inhibitory concentration (IC50) in data set [11] of over 33000 nM.
